Assay results from ChEMBL document CHEMBL1126990, “Design and synthesis of 18F-labeled neurotoxic analogs of MPTP” (J Med Chem, 1993).

Columns and labels:
[1] = organism: Mus musculus; experiment: Biodistribution of [18F]-radiolabeled compound in the mouse intestine after 60 minutes (average uptake in (%injected dose)/(% body weight); assay type: ADME, organism-based; conditions: in vivo, 1 h
How it was run: (§1)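 Adult male C57 Black mice (about 20 g), anesthetized with 1 mg sodium pentobarbital ip, given 0.1 mL (~0.05 mCi) tracer via tail vein. Killed by cervical dislocation at set times (5–90 min). Organs sampled, counted, weighed. Injected dose measured against weighed standards, minus residual tail activity. %id/g multiplied by body weight gives normalized uptake. Mean ± SD, N = 3 (N = 2 at 5 min).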

[2] = organism: Mus musculus; experiment: Biodistribution of [18F]-radiolabeled compound in the mouse liver after 30 minutes (average uptake in (%injected dose)/(% body weight); assay type: ADME, organism-based; conditions: in vivo, 0.5 h; how it was run: as §1
[3] = organism: Mus musculus; experiment: Biodistribution of [18F]-radiolabeled compound in the mouse muscle after 15 minutes (average uptake in (%injected dose)/(% body weight); assay type: ADME, organism-based, Muscle tissue; conditions: in vivo, 0.25 h; how it was run: as §1
[4] = organism: Mus musculus; experiment: Biodistribution of [18F]-radiolabeled compound in the mouse intestine after 5 minutes (average uptake in (%injected dose)/(% body weight); assay type: ADME, organism-based; conditions: in vivo; how it was run: as §1
[5] = organism: Mus musculus; experiment: Biodistribution of [18F]-radiolabeled compound in the mouse blood after 60 minutes (average uptake in (%injected dose)/(% body weight); assay type: ADME, organism-based; conditions: in vivo, 1 h; how it was run: as §1
[6] = organism: Mus musculus; experiment: Biodistribution of [18F]-radiolabeled compound in the mouse intestine after 90 minutes (average uptake in (%injected dose)/(% body weight); assay type: ADME, organism-based; conditions: in vivo, 1.5 h; how it was run: as §1
[7] = organism: Mus musculus; experiment: Biodistribution of [18F]-radiolabeled compoundP in the mouse spleen after 15 minutes (average uptake in (%injected dose)/(% body weight); assay type: ADME, organism-based; conditions: in vivo, 0.25 h; how it was run: as §1
[8] = organism: Mus musculus; experiment: Biodistribution of [18F]-radiolabeled compound in the mouse muscle after 60 minutes (average uptake in (%injected dose)/(% body weight); assay type: ADME, organism-based, Muscle tissue; conditions: in vivo, 1 h; how it was run: as §1
[9] = organism: Mus musculus; experiment: Biodistribution of [18F]-radiolabeled compound in the mouse blood after 5 minutes (average uptake in (%injected dose)/(% body weight); assay type: ADME, organism-based; conditions: in vivo; how it was run: as §1
[10] = organism: Mus musculus; experiment: Biodistribution of [18F]-radiolabeled compound in the mouse muscle after 90 minutes (average uptake in (%injected dose)/(% body weight); assay type: ADME, organism-based, Muscle tissue; conditions: in vivo, 1.5 h; how it was run: as §1
[11] = organism: Mus musculus; experiment: Biodistribution of [18F]-radiolabeled compound in the mouse spleen after 30 minutes (average uptake in (%injected dose)/(% body weight); assay type: ADME, organism-based; conditions: in vivo, 0.5 h; how it was run: as §1
[12] = organism: Mus musculus; experiment: Biodistribution of [18F]-radiolabeled compound in the mouse brain after 30 minutes (average uptake in (%injected dose)/(% body weight); assay type: ADME, organism-based; conditions: in vivo, 0.5 h; how it was run: as §1
[13] = organism: Mus musculus; experiment: Biodistribution of [18F]-radiolabeled compound in the mouse spleen after 60 minutes (average uptake in (%injected dose)/(% body weight); assay type: ADME, organism-based; conditions: in vivo, 1 h; how it was run: as §1
[14] = organism: Mus musculus; experiment: Biodistribution of [18F]-radiolabeled compound in the mouse liver after 60 minutes (average uptake in (%injected dose)/(% body weight); assay type: ADME, organism-based; conditions: in vivo, 1 h; how it was run: as §1
[15] = organism: Mus musculus; experiment: Biodistribution of [18F]-radiolabeled compound in the mouse bone after 30 minutes (average uptake in (%injected dose)/(% body weight); assay type: ADME, organism-based, Bone element; conditions: in vivo, 0.5 h; how it was run: as §1
[16] = separate experiments, n=4); assay type: ADME
How it was run: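 Rat liver MAO (crude P2 mitochondrial fraction from adult male Wistar rats, in pH 7.4 phosphate buffer) incubated with substrate at 30 μM to 5 mM; colorimetric detection of H2O2 formed. Blanks contained 0.1 mM pargyline. Vmax and Km from linear regression of Lineweaver-Burk plots; means ± SE of n separate experiments; ANOVA with post-hoc Scheffe test.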

[17] = organism: Mus musculus; experiment: Biodistribution of [18F]-radiolabeled compound in the mouse lung after 15 minutes (average uptake in (%injected dose)/(% body weight); assay type: ADME, organism-based; conditions: in vivo, 0.25 h; how it was run: as §1
[18] = organism: Mus musculus; experiment: Biodistribution of [18F]-radiolabeled compound in the mouse brain after 15 minutes (average uptake in (%injected dose)/(% body weight); assay type: ADME, organism-based; conditions: in vivo, 0.25 h; how it was run: as §1
[19] = organism: Mus musculus; experiment: Biodistribution of [18F]-radiolabeled compound in the mouse liver after 90 minutes (average uptake in (%injected dose)/(% body weight); assay type: ADME, organism-based; conditions: in vivo, 1.5 h; how it was run: as §1
[20] = organism: Mus musculus; experiment: Biodistribution of [18F]-radiolabeled compound in the mouse kidney after 60 minutes (average uptake in (%injected dose)/(% body weight); assay type: ADME, organism-based; conditions: in vivo, 1 h; how it was run: as §1
[21] = organism: Mus musculus; experiment: Biodistribution of [18F]-radiolabeled compound in the mouse brain after 5 minutes (average uptake in (%injected dose)/(% body weight); assay type: ADME, organism-based; conditions: in vivo; how it was run: as §1
[22] = organism: Mus musculus; experiment: Biodistribution of [18F]-radiolabeled compound in the mouse liver after 15 minutes (average uptake in (%injected dose)/(% body weight); assay type: ADME, organism-based; conditions: in vivo, 0.25 h; how it was run: as §1
[23] = organism: Mus musculus; experiment: Biodistribution of [18F]-radiolabeled compound in the mouse blood after 30 minutes (average uptake in (%injected dose)/(% body weight); assay type: ADME, organism-based; conditions: in vivo, 0.5 h; how it was run: as §1
[24] = organism: Mus musculus; experiment: Biodistribution of [18F]-radiolabeled compound in the mouse kidney after 5 minutes (average uptake in (%injected dose)/(% body weight); assay type: ADME, organism-based; conditions: in vivo; how it was run: as §1
[25] = organism: Mus musculus; experiment: Biodistribution of [18F]-radiolabeled compound in the mouse kidney after 90 minutes (average uptake in (%injected dose)/(% body weight); assay type: ADME, organism-based; conditions: in vivo, 1.5 h; how it was run: as §1
[26] = organism: Mus musculus; experiment: Biodistribution of [18F]-radiolabeled compound in the mouse bone after 90 minutes (average uptake in (%injected dose)/(% body weight); assay type: ADME, organism-based, Bone element; conditions: in vivo, 1.5 h; how it was run: as §1
[27] = organism: Mus musculus; experiment: Biodistribution of [18F]-radiolabeled compound in the mouse muscle after 5 minutes (average uptake in (%injected dose)/(% body weight); assay type: ADME, organism-based, Muscle tissue; conditions: in vivo; how it was run: as §1

Which results are given for `CN1CC=C(c2ccccc2CF)CC1`?
Time [1]: 0.88 min; Time [2]: 1.36 min; Time [3]: 0.54 min; Time [4]: 1.36 min; Time [5]: 0.31 min; Time [6]: 2.32 min; Time [7]: 1.33 min; Time [8]: 0.3 min; Time [9]: 0.67 min; Time [10]: 0.24 min; Time [11]: 1.04 min; Time [12]: 0.68 min; Time [13]: 0.93 min; Time [14]: 0.72 min; Time [15]: 1.91 min; Km [16]: 159 µM; Time [17]: 3.83 min; Time [18]: 0.82 min; Time [19]: 0.778 min; Time [20]: 0.94 min; Time [21]: 1.48 min; Time [22]: 2.33 min; Time [23]: 0.4 min; Time [24]: 4.04 min; Time [25]: 0.72 min; Time [26]: 3.32 min; Time [27]: 0.61 min
